According to ChEMBL document CHEMBL1129261, “De novo antimicrobial peptides with low mammalian cell toxicity” (1996):
In brackets after ≈: the same amount, converted by molar mass.

Experiments:
[1] = test system: Escherichia coli; assay: Compound was evaluated for antibacterial activity against Escherichia coli; type: functional
Method in brief: (§1)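 Broth microdilution MIC against E. coli ATCC 25922, P. aeruginosa ATCC 27853, S. aureus ATCC 25723. Cultures grown to midlog phase in nutrient broth, standardized to 0.5 McFarland, diluted to 5 × 10^4 cells per well. Equal volume of peptide added, 1:2 serial dilutions giving 256-2 µg/mL in medium. MIC is the lowest concentration with no turbidity […]. Median of three to seven tests.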

[2] = organism: Homo sapiens; assay: Compound was measured for sublethal concentrations (uM) in Human erythrocytes; type: functional
Method in brief: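 Human erythrocytes (1 × 10^5 per well) incubated at 37 °C for 30 min with peptide. Peptide was dissolved in serum-free MEM and diluted 2-fold serially. Sublethal concentration is the highest dilution […]. A "greater than" entry means slight hemolysis at the highest concentration tested.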

[3] = organism: Mus musculus; assay: (§2) Compound was tested for sublethal concentrations in 3T3 mouse fibroblast lysis.; type: functional
Method in brief: (§3)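 Mouse 3T3 fibroblast monolayers, 1 day old (about 1 × 10^4 cells/well), in MEM. Peptide applied as 2-fold serial dilutions in MEM, 30 min at 37 °C alongside untreated controls. Cells then stained with 0.2% trypan blue and viewed by light microscopy. Sublethal dose is the highest dilution in which only 1-10 adherent cells stay unstained.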

[4] = test system: Pseudomonas aeruginosa; assay: Compound was evaluated for antibacterial activity against Pseudomonas aeruginosa; type: functional; method in brief: as §1
[5] = test system: Staphylococcus aureus; assay: Compound was evaluated for antibacterial activity against Staphylococcus aureus; type: functional; method in brief: as §1
[6] = test system: NIH3T3; assay: as §2; type: functional, cell-based; method in brief: as §3

| Molecule | MIC [1] [µM] | Concentration [2] [µM] | Concentration [3] [µM] | MIC [4] [µM] | MIC [5] [µM] | Concentration [6] [µM] |
| --- | --- | --- | --- | --- | --- | --- |
| H-GIGKFLHSAKKFGKAFVGEIMNS-NH2 | 10 | > 460 | 60 | 5 | 19 |  |
| H-KLAKKLAKLAKKLA-OH | 6 | > 750 | > 272 | 3 | 6 |  |
| H-KLAKKLA-OH | > 100 |  |  | > 100 | > 100 |  |
| H-KAAKKAAKAAKKAAKAAKKAA-OH | 8 | > 1630 | > 440 |  | 8 |  |
| CC(C)C[C@H](NC(=O)[C@H](CCCCN)NC(=O)[C@H](CCCCN)NC(=O)[C@H](C)NC(=O)[C@H](CC(C)C)NC(=O)[C@H](CCCCN)NC(=O)[C@H](C)NC(=O)[C@H](CC(C)C)NC(=O)[C@H](CCCCN)NC(=O)[C@H](CCCCN)NC(=O)[C@H](C)NC(=O)[C@H](CC(C)C)NC(=O)[C@H](CCCCN)NC(=O)[C@H](C)NC(=O)[C@H](CC(C)C)NC(=O)[C@H](CCCCN)NC(=O)[C@H](CCCCN)NC(=O)[C@H](C)NC(=O)[C@H](CC(C)C)NC(=O)[C@@H](N)CCCCN)C(=O)N[C@@H](C)C(=O)O | 4 (≈ 9.11 µg/mL) | > 250 | 11 | 4 (≈ 9.11 µg/mL) | 4 (≈ 9.11 µg/mL) |  |
| H-KLAKLAK-OH | > 95 |  |  | > 95 | > 95 |  |
| H-KAAKKAAKAAKKAA-OH | 47 | > 670 | > 525 |  | > 256 |  |
| CC[C@H](C)[C@H](NC(=O)CN)C(=O)NCC(=O)N[C@@H](C)C(=O)N[C@H](C(=O)N[C@@H](CC(C)C)C(=O)N[C@@H](CCCCN)C(=O)N[C@H](C(=O)N[C@@H](CC(C)C)C(=O)N[C@H](C(=O)N[C@H](C(=O)NCC(=O)N[C@@H](CC(C)C)C(=O)N1CCC[C@H]1C(=O)N[C@@H](C)C(=O)N[C@@H](CC(C)C)C(=O)N[C@H](C(=O)N[C@@H](CO)C(=O)N[C@@H](Cc1c[nH]c2ccccc12)C(=O)N[C@H](C(=O)N[C@@H](CCCCN)C(=O)N[C@@H](CCCNC(=N)N)C(=O)N[C@@H](CCCCN)C(=O)N[C@@H](CCCNC(=N)N)C(=O)N[C@@H](CCC(N)=O)C(=O)N[C@@H](CCC(N)=O)C(N)=O)[C@@H](C)CC)[C@@H](C)CC)[C@@H](C)O)[C@@H](C)O)C(C)C)C(C)C |  | 1 | 1 |  |  |  |
| CC(C)C[C@H](NC(=O)[C@H](C)NC(=O)[C@H](CCCCN)NC(=O)[C@H](CC(C)C)NC(=O)[C@H](C)NC(=O)[C@H](CCCCN)NC(=O)[C@H](CCCCN)NC(=O)[C@H](CC(C)C)NC(=O)[C@H](C)NC(=O)[C@H](CCCCN)NC(=O)[C@H](CC(C)C)NC(=O)[C@H](C)NC(=O)[C@H](CCCCN)NC(=O)[C@H](CCCCN)NC(=O)[C@H](CC(C)C)NC(=O)[C@H](C)NC(=O)[C@H](CCCCN)NC(=O)[C@H](CC(C)C)NC(=O)[C@H](C)NC(=O)[C@@H](N)CCCCN)C(=O)N[C@@H](CCCCN)C(=O)O | 4 (≈ 9.11 µg/mL) |  |  | 4 (≈ 9.11 µg/mL) | 8 (≈ 18.2 µg/mL) | 11 |
| CC(C)C[C@H](NC(=O)[C@H](CCCCN)NC(=O)[C@H](C)NC(=O)[C@H](CC(C)C)NC(=O)[C@H](CCCCN)NC(=O)[C@H](CCCCN)NC(=O)[C@H](C)NC(=O)[C@H](CC(C)C)NC(=O)[C@H](CCCCN)NC(=O)[C@H](C)NC(=O)[C@H](CC(C)C)NC(=O)[C@@H](N)CCCCN)C(=O)N[C@@H](C)C(=O)N[C@@H](CCCCN)C(=O)O | 6 (≈ 9.14 µg/mL) | > 750 | > 517 | 6 (≈ 9.14 µg/mL) | 6 (≈ 9.14 µg/mL) |  |
| CC(C)C[C@H](NC(=O)[C@H](CCCCN)NC(=O)[C@H](C)NC(=O)[C@H](CC(C)C)NC(=O)[C@H](CCCCN)NC(=O)[C@H](CCCCN)NC(=O)[C@H](C)NC(=O)[C@H](CC(C)C)NC(=O)[C@H](CCCCN)NC(=O)[C@H](C)NC(=O)[C@H](CC(C)C)NC(=O)[C@H](CCCCN)NC(=O)[C@H](CCCCN)NC(=O)[C@H](C)NC(=O)[C@H](CC(C)C)NC(=O)[C@H](CCCCN)NC(=O)[C@H](C)NC(=O)[C@H](CC(C)C)NC(=O)[C@@H](N)CCCCN)C(=O)N[C@@H](C)C(=O)N[C@@H](CCCCN)C(=O)O | 4 (≈ 9.11 µg/mL) | > 520 | 9 | 4 (≈ 9.11 µg/mL) | 4 (≈ 9.11 µg/mL) |  |
| H-KLGKKLGKLGKKLGKLGKKLG-OH | 4 | > 570 | > 393 | 4 | 4 |  |
| H-KLGKKLGKLGKKLG-OH | 22 | > 780 |  |  | 22 |  |
